Measured values from ChEMBL document CHEMBL3779898, “3,3'-OH curcumin causes apoptosis in HepG2 cells through ROS-mediated pathway” (Eur J Med Chem, 2016).
Activity calls are given as the source filed them. The calls are words filed in the database; no cut-off is given here.

How the values were obtained:
[1] = test system: HepG2; test: Cytotoxicity against human HepG2 cells assessed as reduction in cell viability after 48 hrs by MTT assay; type: functional, cell-based; settings: HepG2, 48 h
Method in brief: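 HepG2 seeded at 3×10^3/well, grown 24 h, then exposed to compounds for 48 h. MTT (0.5 mg/mL) added for 4 h, formazan dissolved in DMSO, absorbance read at 570 nm. IC50 = concentration giving 50% loss of viability; mean ± SD of three determinations.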

[2] = test system: Serum; test: Stability in RPMI-1640 medium containing 10% fetal calf serum at 25 uM incubated for 20 to 120 mins at 25 degC; type: ADME, Bos taurus; settings: cattle
[3] = test system: HepG2; test: Potency index, ratio of curcumin IC50 to compound IC50 for human HepG2 cells; type: functional
Method in brief: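 Derived from MTT IC50 values in HepG2 after 48 h treatment, means of three determinations.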

[4] = test system: HepG2; test: Induction of apoptosis in human HepG2 cells assessed as early apoptotic cells at 12.5 uM after 24 hrs by Annexin V-FITC/propidium iodide staining based flow cytometry (reference value: 2.8%); type: functional
Method in brief: (§1)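 HepG2 plated at 5×10^5/well, grown 24 h, then treated 24 h; where indicated, 1 h pretreatment with 5 mM GSH or NAC. Cells stained with Annexin V-FITC/PI; 10,000 cells per sample analysed by flow cytometry into early apoptotic, late apoptotic and necrotic quadrants; triplicate.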

[5] = test system: HepG2; test: Induction of apoptosis in human HepG2 cells assessed as early apoptotic cells at 25 uM after 24 hrs by Annexin V-FITC/propidium iodide staining based flow cytometry (reference value: 2.8%); type: functional; method in brief: as §1
[6] = test system: HepG2; test: Induction of apoptosis in human HepG2 cells assessed as early apoptotic cells at 37.5 uM after 24 hrs by Annexin V-FITC/propidium iodide staining based flow cytometry (reference value: 2.8%); type: functional; method in brief: as §1
[7] = test system: HepG2; test: Induction of apoptosis in human HepG2 cells assessed as early apoptotic cells at 50 uM after 24 hrs by Annexin V-FITC/propidium iodide staining based flow cytometry (reference value: 2.8%); type: functional; method in brief: as §1
[8] = test system: HepG2; test: Induction of apoptosis in human HepG2 cells assessed as early apoptotic cells at 50 uM after 24 hrs pretreated with 5 mM glutathione for 1 hr by Annexin V-FITC/propidium iodide staining based flow cytometry (reference value: 2.8%); type: functional; method in brief: as §1
[9] = test system: HepG2; test: Induction of apoptosis in human HepG2 cells assessed as early apoptotic cells at 50 uM after 24 hrs pretreated with 5 mM N-acetylcysteine for 1 hr by Annexin V-FITC/propidium iodide staining based flow cytometry (reference value: 2.8%); type: functional; method in brief: as §1
[10] = test system: HepG2; test: Induction of apoptosis in human HepG2 cells assessed as late apoptotic cells at 12.5 uM after 24 hrs by Annexin V-FITC/propidium iodide staining based flow cytometry (reference value: 5.4%); type: functional; method in brief: as §1
[11] = test system: HepG2; test: Induction of apoptosis in human HepG2 cells assessed as late apoptotic cells at 25 uM after 24 hrs by Annexin V-FITC/propidium iodide staining based flow cytometry (reference value: 5.4%); type: functional; method in brief: as §1
[12] = test system: HepG2; test: Induction of apoptosis in human HepG2 cells assessed as late apoptotic cells at 37.5 uM after 24 hrs by Annexin V-FITC/propidium iodide staining based flow cytometry (reference value: 5.4%); type: functional; method in brief: as §1
[13] = test system: HepG2; test: Induction of apoptosis in human HepG2 cells assessed as late apoptotic cells at 50 uM after 24 hrs by Annexin V-FITC/propidium iodide staining based flow cytometry (reference value: 5.4%); type: functional; method in brief: as §1
[14] = test system: HepG2; test: Induction of apoptosis in human HepG2 cells assessed as late apoptotic cells at 50 uM after 24 hrs pretreated with 5 mM glutathione for 1 hr by Annexin V-FITC/propidium iodide staining based flow cytometry (reference value: 5.4%); type: functional; method in brief: as §1
[15] = test system: HepG2; test: Induction of apoptosis in human HepG2 cells assessed as late apoptotic cells at 50 uM after 24 hrs pretreated with 5 mM N-acetylcysteine for 1 hr by Annexin V-FITC/propidium iodide staining based flow cytometry (reference value: 5.4%); type: functional; method in brief: as §1
[16] = test system: HepG2; test: Induction of apoptosis in human HepG2 cells assessed as necrotic cells at 12.5 uM after 24 hrs by Annexin V-FITC/propidium iodide staining based flow cytometry (reference value: 1.6%); type: functional; method in brief: as §1
[17] = test system: HepG2; test: Induction of apoptosis in human HepG2 cells assessed as necrotic cells at 25 uM after 24 hrs by Annexin V-FITC/propidium iodide staining based flow cytometry (reference value: 1.6%); type: functional; method in brief: as §1
[18] = test system: HepG2; test: Induction of apoptosis in human HepG2 cells assessed as necrotic cells at 37.5 uM after 24 hrs by Annexin V-FITC/propidium iodide staining based flow cytometry (reference value: 1.6%); type: functional; method in brief: as §1
[19] = test system: HepG2; test: Induction of apoptosis in human HepG2 cells assessed as necrotic cells at 50 uM after 24 hrs by Annexin V-FITC/propidium iodide staining based flow cytometry (reference value: 1.6%); type: functional; method in brief: as §1
[20] = test system: HepG2; test: Induction of apoptosis in human HepG2 cells assessed as necrotic cells at 50 uM after 24 hrs pretreated with 5 mM glutathione for 1 hr by Annexin V-FITC/propidium iodide staining based flow cytometry (reference value: 1.6%); type: functional; method in brief: as §1
[21] = test system: HepG2; test: Induction of apoptosis in human HepG2 cells assessed as necrotic cells at 50 uM after 24 hrs pretreated with 5 mM N-acetylcysteine for 1 hr by Annexin V-FITC/propidium iodide staining based flow cytometry (reference value: 1.6%); type: functional; method in brief: as §1
[22] = test system: HepG2; test: Induction of apoptosis in human HepG2 cells after 24 hrs by Annexin V-FITC/propidium iodide staining based flow cytometry; type: functional, cell-based; method in brief: as §1
[23] = test system: HepG2; test: Induction of intracellular ROS production in human HepG2 cells at 50 uM after 6 hrs by DCFH-DA staining based flow cytometry relative to control; type: functional
Method in brief: (§2)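 Cells treated with 50 μM compound for 6 h, with or without 1 h catalase pretreatment; stained with 3 μM DCFH-DA for 30 min at 37 °C in the dark, washed, DCF fluorescence read by flow cytometry (488/530 nm); triplicate.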

[24] = test system: HepG2; test: Induction of intracellular ROS production in human HepG2 cells at 50 uM after 6 hrs by DCFH-DA staining based flow cytometry in presence of catalase; type: functional, cell-based; method in brief: as §2
[25] = test system: HepG2; test: Induction of superoxide radical generation production in human HepG2 cells at 50 uM incubated for 6 hrs by DHE staining based flow cytometry; type: functional, cell-based
Method in brief: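 Cells incubated 6 h with 50 μM compound, stained with 3 μM DHE for 30 min at 37 °C in the dark, and analysed by flow cytometry; triplicate.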

[26] = test system: HepG2; test: Cellular uptake in human HepG2 cells at 50 uM after 1 hr; type: ADME, cell-based; settings: hepg2, 1 h
Method in brief: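 HepG2 cells exposed to 50 μM for varying incubation periods; cells lysed, lysate extracted with methanol, and uptake estimated by absorbance of the extract.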

[27] = test system: HepG2; test: Induction of intracellular ROS production in human HepG2 cells assessed as decrease in GSH/GSSG ratio incubated for 6 hrs by glutathione reductase-DTNB recycling assay; type: functional, cell-based
Method in brief: (§3)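 HepG2 (5×10^5/well) grown 24 h, treated 6 h, then lysed in ice-cold 10 mM HCl by three freeze–thaw cycles; part of lysate used for protein. Proteins precipitated with 6.5% 5-sulfosalicylic acid; supernatant assayed for total GSH and GSSG by glutathione reductase–DTNB recycling; triplicate.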

[28] = test system: HepG2; test: Induction of intracellular ROS production in human HepG2 cells assessed as decrease in GSH/GSSG ratio at 50 uM incubated for 6 hrs by glutathione reductase-DTNB recycling assay relative to control; type: functional; method in brief: as §3
[29] = test system: HepG2; test: Induction of lipid peroxidation in human HepG2 cells assessed as increase in malondialdehyde formation after 18 hrs; type: functional, cell-based
Method in brief: (§4)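 HepG2 (5×10^5/well) grown 24 h, treated 18 h at 6.25, 25, 37.5 or 50 μM, lysed in ice-cold water by freeze–thaw. Lysate heated 1 h at 95 °C with 0.4% thiobarbituric acid, 0.5% SDS, 9.4% acetic acid (pH 3.5), centrifuged, A532 read. MDA quantified against a tetramethoxypropane standard curve, expressed as pmol/mg protein; triplicate.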

[30] = test system: HepG2; test: Induction of lipid peroxidation in human HepG2 cells assessed as increase in malondialdehyde formation at 50 uM after 18 hrs relative to control; type: functional; method in brief: as §4
[31] = test system: HepG2; test: Cytotoxicity against human HepG2 cells assessed as reduction in cell viability at 50 uM after 48 hrs by MTT assay in presence of 5mM glutathione; type: functional, cell-based
Method in brief: (§5)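 HepG2 cells pretreated 1 h with 5 mM NAC or 5 mM GSH, then exposed to 50 μM test compound; viability measured by MTT (0.5 mg/mL, 4 h, DMSO solubilisation, 570 nm).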

[32] = test system: HepG2; test: Cytotoxicity against human HepG2 cells assessed as reduction in cell viability at 50 uM after 48 hrs by MTT assay in presence of 5mM N-acetylcysteine; type: functional, cell-based; method in brief: as §5
[33] = test system: HepG2; test: Induction of intracellular ROS production in human HepG2 cells at 50 uM after 3 to 6 hrs by DCFH-DA staining based flow cytometry in presence of 5mM glutathione; type: functional, cell-based
Method in brief: (§6)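 HepG2 pretreated 1 h with 5 mM GSH or 5 mM NAC, then exposed to 50 μM compound for the indicated time; loaded with 3 μM DCFH-DA for 30 min at 37 °C in the dark, washed with PBS, DCF fluorescence read by flow cytometry (ex 488, em 530 nm).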

[34] = test system: HepG2; test: Induction of intracellular ROS production in human HepG2 cells at 50 uM after 3 to 6 hrs by DCFH-DA staining based flow cytometry in presence of 5mM N-acetylcysteine; type: functional, cell-based; method in brief: as §6
[35] = test system: HepG2; test: Induction of mitochondrial membrane potential loss in human HepG2 cells at 50 uM after 18 hrs by rhodamine 123 staining based flow cytometry in presence of 5mM glutathione; type: functional, cell-based
Method in brief: (§7)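 HepG2 pretreated 1 h with 5 mM GSH or 5 mM NAC, then exposed to 50 μM compound for the indicated time; Rhodamine 123 fluorescence measured by flow cytometry; triplicate.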

[36] = test system: HepG2; test: Induction of mitochondrial membrane potential loss in human HepG2 cells at 50 uM after 18 hrs by rhodamine 123 staining based flow cytometry in presence of 5mM N-acetylcysteine; type: functional, cell-based; method in brief: as §7
[37] = test system: HepG2; test: Induction of apoptosis in human HepG2 cells assessed as early apoptotic cells at 5 mM after 24 hrs by Annexin V-FITC/propidium iodide staining based flow cytometry (reference value: 2.8%); type: functional; method in brief: as §1
[38] = test system: HepG2; test: Induction of apoptosis in human HepG2 cells assessed as late apoptotic cells at 5 mM after 24 hrs by Annexin V-FITC/propidium iodide staining based flow cytometry (reference value: 5.4%); type: functional; method in brief: as §1
[39] = test system: HepG2; test: Induction of apoptosis in human HepG2 cells assessed as necrotic cells at 5 mM after 24 hrs by Annexin V-FITC/propidium iodide staining based flow cytometry (reference value: 1.6%); type: functional; method in brief: as §1

SMILES: O=C(/C=C/c1ccc(O)cc1)CC(=O)/C=C/c1ccc(O)cc1 [BISDEMETHOXYCURCUMIN]
- IC50 [1]: 75.5 µM

SMILES: O=C(/C=C/c1cccc(O)c1)CC(=O)/C=C/c1cccc(O)c1
- IC50 [1]: 15.1 µM
- Stability [2]: Stable
- Ratio IC50 [3]: 3.5
- Activity [4]: 2.8%
- Activity [5]: 7%
- Activity [6]: 19.1%
- Activity [7]: 1.4%
- Activity [8]: 3%
- Activity [9]: 2.8%
- Activity [10]: 5.7%
- Activity [11]: 12.4%
- Activity [12]: 28.5%
- Activity [13]: 80.2%
- Activity [14]: 6.3%
- Activity [15]: 6.8%
- Activity [16]: 2.8%
- Activity [17]: 7%
- Activity [18]: 45%
- Activity [19]: 7.6%
- Activity [20]: 2%
- Activity [21]: 2.2%
- Activity [22]: Dose-dependent effect
- fold change (FC) [23]: 5
- Activity [24]: inactive
- Activity [25]: inactive
- Drug uptake [26]: Active
- Activity [27]: Dose-dependent effect
- fold change (FC) [28]: 2
- Activity [29]: Dose-dependent effect
- fold change (FC) [30]: 1
- Activity [31]: inactive
- Activity [32]: inactive
- Activity [33]: inactive
- Activity [34]: inactive
- Activity [35]: inactive
- Activity [36]: inactive

SMILES: COc1cc(/C=C/C(=O)CC(=O)/C=C/c2ccc(O)c(OC)c2)ccc1O [CURCUMIN]
- IC50 [1]: 52.3 µM

SMILES: COc1cccc(/C=C/C(=O)CC(=O)/C=C/c2cccc(OC)c2)c1
- IC50 [1]: 83.4 µM

SMILES: O=C(/C=C/c1ccccc1C(F)(F)F)CC(=O)/C=C/c1ccccc1C(F)(F)F
- IC50 [1]: > 200 µM

SMILES: O=C(/C=C/c1cccc(C(F)(F)F)c1)CC(=O)/C=C/c1cccc(C(F)(F)F)c1
- IC50 [1]: > 200 µM

SMILES: N[C@@H](CCC(=O)N[C@@H](CS)C(=O)NCC(=O)O)C(=O)O [GLUTATHIONE]
- Activity [37]: 2.5%
- Activity [38]: 5.5%
- Activity [39]: 2.1%
